Key:
[1] = Clearance in Sprague-Dawley rat at 2 mg/kg, iv; assay type: ADME, organism-based; set-up: dose 2 mg/kg, route intravenous; settings: in vivo
In short: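 Male Sprague-Dawley rats, 200–300 g, n = 3, given a single 2 mg/kg tail-vein bolus in 50% PEG-400/50% DMSO. Blood drawn via jugular cannula over 24 h and plasma acidified with HCl. Plasma levels measured by LC/MS/MS after acetonitrile precipitation with internal standard; quantitation limit 5 ng/mL. Clearance from non-compartmental analysis.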

[2] = Inhibition of cPLA2-alpha in Sprague-Dawley rat whole blood assay in presence of A23187; assay type: tissue-based
In short: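 Heparinized blood from male Sprague-Dawley rats, taken by cardiac puncture. Preincubated 15 min at 37 °C with compound in DMSO, then stimulated 10 min at 37 °C with 5 µM A23187 (final). Stopped with 20 mM EDTA; plasma precipitated with cold methanol at −80 °C. TXB2 measured by immunoassay; IC50 values averaged from at least two independent runs.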

[3] = Inhibition of human cPLA2-alpha assessed as cleavage of 7-hydroxycoumarinyl-gamma-linolenate
In short: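 Substrate 90 µM GLU with 120 µM DTPC. Compounds in DMSO tested in duplicate. Fluorescence (ex 355/em 460 nm) read every 4 min for 84 min; inhibition from slope. IC50 averaged from at least two independent runs.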

[4] = Oral bioavailability in Sprague-Dawley rat at 25 mg/kg administered through MC/TW formulation; assay type: ADME, organism-based; settings: in vivo
In short: (§1)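 Overnight-fasted male Sprague-Dawley rats (n = 3) gavaged in MC/TW or Phosal vehicle; compound at 37.5 mg/mL, diluted with water, dosed at 4 mL/kg. Jugular blood taken over 24 h; plasma analysed by LC/MS/MS. F calculated as the dose-normalized oral/iv AUC ratio, iv reference 2 mg/kg.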

[5] = Oral bioavailability in Sprague-Dawley rat at 5 mg/kg administered through MC/TW formulation; assay type: ADME, organism-based; settings: in vivo; in short: as §1
[6] = Oral bioavailability in Sprague-Dawley rat at 10 mg/kg administered through Phosal formulation; assay type: ADME, organism-based; settings: in vivo
[7] = Oral bioavailability in Sprague-Dawley rat at 25 mg/kg administered through Phosal formulation; assay type: ADME, organism-based; settings: in vivo; in short: as §1
[8] = Oral bioavailability in Beagle dog at 50 mg/kg administered through MC/TW formulation; assay type: ADME, organism-based, Canis lupus familiaris; settings: in vivo
In short: (§2)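 Fasted male Beagle dogs (n = 3) dosed orally in MC/TW or Phosal formulation, volume 4 or 6 mL/kg. Saphenous plasma collected over 24 h and measured by LC/MS/MS. F calculated as the dose-normalized oral/iv AUC ratio against 2 mg/kg iv.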

[9] = Clearance in Beagle dog at 2 mg/kg, iv; assay type: ADME, organism-based, Canis lupus familiaris; set-up: dose 2 mg/kg, route intravenous; settings: in vivo
In short: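 Male Beagle dogs, 8.5–13.0 kg, n = 3, fasted overnight, given 2 mg/kg iv in 20% DMSO/80% PEG-200. Saphenous blood sampled over 24 h and plasma acidified to about pH 4. Analysed by LC/MS/MS with internal standard. Clearance by non-compartmental methods.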

[10] = Oral bioavailability in Beagle dog at 50 mg/kg administered through Phosal formulation; assay type: ADME, organism-based, Canis lupus familiaris; settings: in vivo; in short: as §2

In the case of COc1ccccc1S(=O)(=O)NCCc1c(CCOc2ccc(C(=O)O)cc2)c2cc(Cl)ccc2n1C(c1ccccc1)c1ccccc1, the clearance [1] is reported as 18.6 mL/min/kg, the IC50 [2] is reported as 60 nM and the IC50 [3] is reported as 180 nM. For the same compound, the bioavailability [4] was < 0.1%.
In the case of Cc1cccc(C)c1S(=O)(=O)NCCc1c(CCOc2ccc(C(=O)O)cc2)c2cc(Cl)ccc2n1C(c1ccccc1)c1ccccc1, the clearance [1] is reported as 6.1 mL/min/kg, the IC50 [2] is reported as 95 nM and the IC50 [3] is reported as 100 nM. The bioavailability [4] was 6%.
With O=C(O)c1ccc(OCCc2c(CCNS(=O)(=O)c3ccccc3-c3ccccc3)n(C(c3ccccc3)c3ccccc3)c3ccc(Cl)cc23)cc1 the clearance [1] was 4.5 mL/min/kg, the IC50 [2] was 150 nM and the IC50 [3] was 110 nM. For the same compound, the bioavailability [4] was < 0.1%.
In the case of O=C(O)c1ccc(CCCc2c(CCNS(=O)(=O)c3c(Cl)cccc3Cl)n(C(c3ccccc3)c3ccccc3)c3ccc(Cl)cc23)cc1, the clearance [1] is reported as 8.5 mL/min/kg, the IC50 [2] is reported as 100 nM and the IC50 [3] is reported as 60 nM. It also gave a bioavailability [4] of 3.8%.
For O=C(O)c1ccc(OCCc2c(CCNS(=O)(=O)c3ccccc3Br)n(C(c3ccccc3)c3ccccc3)c3ccc(Cl)cc23)cc1, the clearance [1] was 3.1 mL/min/kg, the IC50 [2] was 320 nM and the IC50 [3] was 520 nM. The bioavailability [4] was < 0.2%.
With O=C(O)c1ccc(OCCc2c(CCNS(=O)(=O)Cc3ccccc3)n(C(c3ccccc3)c3ccccc3)c3ccc(Cl)cc23)cc1 the IC50 [2] was 120 nM, the IC50 [3] was 110 nM and the bioavailability [4] was 3.9%.
Work on O=C(O)c1ccc(CCCc2c(CCNS(=O)(=O)c3ccccc3Br)n(C(c3ccccc3)c3ccccc3)c3ccc(Cl)cc23)cc1 yielded a clearance [1] of 6.5 mL/min/kg, an IC50 [2] of 120 nM and an IC50 [3] of 100 nM. For the same compound, the bioavailability [4] was 1.9%.
O=C(O)c1ccc(OCCc2c(CCNS(=O)(=O)c3c(Cl)cccc3Cl)n(C(c3ccccc3)c3ccccc3)c3ccc(Cl)cc23)cc1 showed a clearance [1] of 16.3 mL/min/kg, an IC50 [2] of 210 nM and an IC50 [3] of 260 nM. It also gave a bioavailability [4] of 2.9%.
In the case of COc1ccccc1S(=O)(=O)NCCc1c(CCCc2ccc(C(=O)O)cc2)c2cc(Cl)ccc2n1C(c1ccccc1)c1ccccc1, the clearance [1] is reported as 10.7 mL/min/kg, the IC50 [2] is reported as 200 nM and the IC50 [3] is reported as 100 nM. The bioavailability [4] was 7.8%.
O=C(O)c1ccc(CCCc2c(CCNS(=O)(=O)Cc3ccccc3)n(C(c3ccccc3)c3ccccc3)c3ccc(Cl)cc23)cc1 gave a bioavailability [5] of 3.8%, a clearance [1] of 13 mL/min/kg and a bioavailability [6] of 7.2%. The IC50 [2] was 80 nM and the IC50 [3] was 40 nM.
O=C(O)c1ccc(CCCc2c(CCNS(=O)(=O)c3ccccc3Cl)n(C(c3ccccc3)c3ccccc3)c3ccc(Cl)cc23)cc1 gave a clearance [1] of 9.4 mL/min/kg, an IC50 [2] of 200 nM and an IC50 [3] of 100 nM. For the same compound, the bioavailability [4] was 13.7%.
Compound O=C(O)c1ccc(CCCc2c(CCNS(=O)(=O)c3ccccc3-c3ccccc3)n(C(c3ccccc3)c3ccccc3)c3ccc(Cl)cc23)cc1 has a clearance [1] of 2.3 mL/min/kg, an IC50 [2] of 60 nM and an IC50 [3] of 40 nM. The bioavailability [4] was 0.4%.
Cc1ccccc1S(=O)(=O)NCCc1c(CCOc2ccc(C(=O)O)cc2)c2cc(Cl)ccc2n1C(c1ccccc1)c1ccccc1 showed a clearance [1] of 61 mL/min/kg, an IC50 [2] of 160 nM and an IC50 [3] of 340 nM.
Work on Cc1ccccc1S(=O)(=O)NCCc1c(CCCc2ccc(C(=O)O)cc2)c2cc(Cl)ccc2n1C(c1ccccc1)c1ccccc1 yielded a clearance [1] of 10.3 mL/min/kg, an IC50 [2] of 95 nM and an IC50 [3] of 90 nM. It also gave a bioavailability [4] of 8.6%.
With O=C(O)c1ccc(OCCc2c(CCNS(=O)(=O)Cc3ccc(Cl)c(Cl)c3)n(C(c3ccccc3)c3ccccc3)c3ccc(Cl)cc23)cc1 [ECOPLADIB] the IC50 [2] was 160 nM and the bioavailability [4] was 6%.
Compound O=C(O)c1ccc(OCCc2c(CCNS(=O)(=O)c3ccccc3F)n(C(c3ccccc3)c3ccccc3)c3ccc(Cl)cc23)cc1 has a clearance [1] of 28 mL/min/kg, an IC50 [2] of 150 nM and an IC50 [3] of 600 nM. The bioavailability [4] was 6%.
Cc1cccc(C)c1S(=O)(=O)NCCc1c(CCCc2ccc(C(=O)O)cc2)c2cc(Cl)ccc2n1C(c1ccccc1)c1ccccc1 gave a clearance [1] of 10.5 mL/min/kg, an IC50 [2] of 75 nM and an IC50 [3] of 47 nM. It also gave a bioavailability [4] of 1.3%.
In the case of O=C(O)c1ccc(OCCc2c(CCNS(=O)(=O)c3ccccc3)n(C(c3ccccc3)c3ccccc3)c3ccc(Cl)cc23)cc1, the clearance [1] is reported as 73 mL/min/kg, the IC50 [2] is reported as 1000 nM and the IC50 [3] is reported as 3000 nM.
For O=C(O)c1ccc(OCCc2c(CCNS(=O)(=O)c3c(F)cccc3C(F)(F)F)n(C(c3ccccc3)c3ccccc3)c3ccc(Cl)cc23)cc1, the clearance [1] was 15.3 mL/min/kg, the IC50 [2] was 150 nM and the IC50 [3] was 180 nM. For the same compound, the bioavailability [4] was 3%.
In the case of O=C(O)c1ccc(CCCc2c(CCNS(=O)(=O)c3ccccc3F)n(C(c3ccccc3)c3ccccc3)c3ccc(Cl)cc23)cc1, the clearance [1] is reported as 8.8 mL/min/kg, the IC50 [2] is reported as 220 nM and the IC50 [3] is reported as 190 nM. It also gave a bioavailability [4] of 4%.
O=C(O)c1ccc(CCCc2c(CCNS(=O)(=O)Cc3ccc(Cl)c(Cl)c3)n(C(c3ccccc3)c3ccccc3)c3ccc(Cl)cc23)cc1 [EFIPLADIB] gave an IC50 [2] of 70 nM, an IC50 [3] of 40 nM and a bioavailability [4] of 1%. It also gave a bioavailability [7] of 6%.
Compound O=C(O)c1ccc(CCCc2c(CCNS(=O)(=O)c3ccccc3OC(F)(F)F)n(C(c3ccccc3)c3ccccc3)c3ccc(Cl)cc23)cc1 has a clearance [1] of 5.2 mL/min/kg, an IC50 [2] of 200 nM and an IC50 [3] of 100 nM. For the same compound, the bioavailability [4] was 4.6%.
With Cc1cccc(C)c1CS(=O)(=O)NCCc1c(CCCc2ccc(C(=O)O)cc2)c2cc(Cl)ccc2n1C(c1ccccc1)c1ccccc1 the bioavailability [8] was 0.08%, the clearance [1] was 4 mL/min/kg and the clearance [9] was 0.6 mL/min/kg. It also gave an IC50 [2] of 30 nM, an IC50 [3] of 14 nM and a bioavailability [10] of 1.5%. For the same compound, the bioavailability [4] was 1% and the bioavailability [7] was 3.5%.
O=C(O)c1ccc(OCCc2c(CCNS(=O)(=O)c3ccccc3OC(F)(F)F)n(C(c3ccccc3)c3ccccc3)c3ccc(Cl)cc23)cc1 showed a clearance [1] of 12.4 mL/min/kg, an IC50 [2] of 360 nM and an IC50 [3] of 350 nM. For the same compound, the bioavailability [4] was 15.4%.
Work on O=C(O)c1ccc(OCCc2c(CCNS(=O)(=O)c3cccc(-c4ccccc4)c3)n(C(c3ccccc3)c3ccccc3)c3ccc(Cl)cc23)cc1 yielded an IC50 [2] of 600 nM and an IC50 [3] of 570 nM.
Compound O=C(O)c1ccc(CCCc2c(CCNS(=O)(=O)c3cccc(-c4ccccc4)c3)n(C(c3ccccc3)c3ccccc3)c3ccc(Cl)cc23)cc1 has an IC50 [2] of 220 nM and an IC50 [3] of 180 nM.
With O=C(O)c1ccc(OCCc2c(CCNS(=O)(=O)c3ccccc3Cl)n(C(c3ccccc3)c3ccccc3)c3ccc(Cl)cc23)cc1 the clearance [1] was 31 mL/min/kg, the IC50 [2] was 550 nM and the IC50 [3] was 400 nM. It also gave a bioavailability [4] of 39%.

From ChEMBL document CHEMBL1141604, “Benzenesulfonamide indole inhibitors of cytosolic phospholipase A2alpha: optimization of in vitro potency and rat pharmacokinetics for oral efficacy” (Bioorg Med Chem, 2008)
